The values below come from ChEMBL document CHEMBL4387708, “Enhancement of Benzothiazoles as Pteridine Reductase-1 Inhibitors for the Treatment of Trypanosomatidic Infections” (J Med Chem, 2019).

The structures appear in SMILES notation. The source made the active and inactive calls. The calls are words filed in the database; no cut-off is given here.

Series [1] is described as follows: Selectivity index ratio of GI50 for human U2OS cells to EC50 for growth inhibition of Trypanosoma brucei bloodstream forms. To be noted: read-out: Ratio GI50/EC50. It counts as toxicity.
The nature of series [2]: AUC in BALB/c mouse at 20 mg/kg, po by LC-MS analysis. The class given is ADME, organism-based. To be noted: in vivo. An outline of the steps: (§1)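 Snapshot PK in healthy BALB/c mice. Free compound given in 8% DMSO at 1 mg/kg IV or 20 mg/kg per os; for the formulated arm it was solubilized with hydroxypropyl-β-cyclodextrin (50%) and given at 20 mg/kg per os. Plasma levels were quantified by LC-MS on a C18 column with triple-quadrupole ESI detection in positive ion mode.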

For series [3], the system named is Trypanosoma brucei brucei. Put plainly: Antitrypanosomal activity against red-shifted luciferase expressing Trypanosoma brucei brucei GVR35 infected in BALB/c mouse assessed as reduction in parasite infection at 40 mg/kg, po administered twice a day as suspension in hydroxypropyl-beta-cyclodextrin solution by bioluminescence assay. The class given is functional, organism-based. The essentials:
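T. b. brucei GVR35 (luciferase-expressing) was given IP to BALB/c mice as blood carrying 1 x 10⁵ parasites from a donor mouse at first-peak parasitemia; controls received PBS. Compound was given orally as a suspension in (2-hydroxypropyl)-β-cyclodextrin solution at 40 mg/kg twice daily. […] Parasite load was read by bioluminescence imaging after subcutaneous D-luciferin under isoflurane, as total flux per ROI.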

Another series relates to CYP2D6. The experiment in a line: Selectivity index ratio of IC50 for CYP2D6 (unknown origin) to EC50 for growth inhibition of Trypanosoma brucei bloodstream forms. It counts as toxicity. To be noted: read-out: Ratio IC50/EC50.
A short description of series [4]: Ratio of Cmax BALB/c mouse at 20 mg/kg, po co-formulated with hydroxypropyl-beta-cyclodextrin to EC50 for Trypanosoma brucei bloodstream forms. The note with it: in vivo. The class given is ADME, organism-based.
For a further series, the system named is CYP3A4. The experiment in a line: Selectivity index ratio of IC50 for CYP3A4 (unknown origin) to EC50 for growth inhibition of Trypanosoma brucei bloodstream forms. The class given is toxicity. To be noted: read-out: Ratio IC50/EC50.
In series [5] the test system is Trypanosoma brucei. Put plainly: Inhibition of PTR1 in Trypanosoma brucei bloodstream forms assessed as potentiation of methotrexate-induced parasitic cell growth inhibition by measuring potentiation index at 10 uM measured after 72 hrs by resazurin-based fluorescence assay relative to control (methotrexate). It counts as functional. An outline of the steps: (§2)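 Bloodstream-form T. brucei resazurin assay: 72 h at 37 °C, 5% CO₂, then fluorescence at ex 540/em 620 nm. Benzothiazole was tested at 10 μM alone and with 4 μM methotrexate. The index is the combination's activity divided by the sum of the activities of 10 μM benzothiazole and 4 μM methotrexate given separately.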

Series [6] is described as follows: Mitochondrial toxicity in human 786-O cells measured after 6 hrs by MitoTracker Red chloromethyl-X-rosamine based assay. It counts as cell-based, 786-0.
Series [7] can be described thus: Cmax in BALB/c mouse at 20 mg/kg, po co-formulated with hydroxypropyl-beta-cyclodextrin by LC-MS analysis. The class given is ADME, organism-based. On the set-up: dose 20 mg/kg, route oral. To be noted: in vivo. The essentials:
as §1

The test system of the next series is CYP2C19. The experiment in a line: Selectivity index ratio of IC50 for CYP2C19 (unknown origin) to EC50 for growth inhibition of Trypanosoma brucei bloodstream forms. The class given is toxicity. The note with it: read-out: Ratio IC50/EC50.
The test system of another series is CYP1A2. Put plainly: Selectivity index ratio of IC50 for CYP1A2 (unknown origin) to EC50 for growth inhibition of Trypanosoma brucei bloodstream forms. The class given is toxicity. To be noted: read-out: Ratio IC50/EC50.
The next series deals with CYP2C9. Put plainly: Selectivity index ratio of IC50 for CYP2C9 (unknown origin) to EC50 for growth inhibition of Trypanosoma brucei bloodstream forms. It counts as toxicity. To be noted: read-out: Ratio IC50/EC50.
In another series the target is T1, Pteridine reductase 1 (Leishmania major, UniProt Q01782).
T1 sequence (Q01782 whole entry): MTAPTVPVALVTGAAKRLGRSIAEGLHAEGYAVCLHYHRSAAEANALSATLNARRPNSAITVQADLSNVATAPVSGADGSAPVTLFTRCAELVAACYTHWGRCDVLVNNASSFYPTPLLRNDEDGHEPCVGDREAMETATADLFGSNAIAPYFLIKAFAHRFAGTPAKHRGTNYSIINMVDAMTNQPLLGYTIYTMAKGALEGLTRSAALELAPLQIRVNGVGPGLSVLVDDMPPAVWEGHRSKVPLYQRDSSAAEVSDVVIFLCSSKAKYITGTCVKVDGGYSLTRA
Put plainly: Inhibition of Leishmania major pteridine reductase 1 using di-hydrobiopterine as substrate in presence of NADPH. To be noted: read-out: IC50. The essentials:
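Photometric PTR1 assay with NADPH and dihydrobiopterin substrate. H₄B formation is coupled non-enzymatically to cytochrome c reduction, read as signal increase at 550 nm.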

The subject of series [8] is Trypanosoma brucei. The experiment in a line: Growth inhibition of Trypanosoma brucei bloodstream forms measured after 72 hrs by resazurin-based fluorescence assay. It counts as organism-based. An outline of the steps: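 Mid-log bloodstream-form T. brucei were seeded at a final 5 x 10^3/mL in supplemented HMI-9 with serial compound dilutions. Cultures ran 72 h at 37 °C, 5% CO₂, then 4 h more after resazurin. Fluorescence was read at ex 540/em 620 nm, and EC₅₀ was fitted by non-linear regression.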

Series [9] relates to Trypanosoma brucei. Put plainly: Inhibition of PTR1 in Trypanosoma brucei bloodstream forms assessed as potentiation of methotrexate-induced parasitic cell growth inhibition at 10 uM measured after 72 hrs by resazurin-based fluorescence assay (reference value: 19 +/- 6%). The essentials:
as §2

Series [10] can be described thus: Selectivity index ratio of IC50 for mitochondrial toxicity in human 786-O cells to EC50 for growth inhibition of Trypanosoma brucei bloodstream forms. The class given is cell-based. The note with it: read-out: Ratio IC50/EC50.
Series [11] in a line: Selectivity ratio of IC50 for Leishmania major pteridine reductase 1 to IC50 for N-terminal His-tagged Trypanosoma brucei pteridine reductase 1.
In a further series the test system is hERG. Put plainly: Selectivity index ratio of IC50 for human ERG to EC50 for growth inhibition of Trypanosoma brucei bloodstream forms. It counts as toxicity. To be noted: read-out: Ratio IC50/EC50.
Series [12] can be described thus: AUC in BALB/c mouse at 1 mg/kg, iv by LC-MS analysis. It counts as ADME, organism-based. To be noted: in vivo. An outline of the steps:
as §1

Another series addresses Cytochrome P450 2C9 (Homo sapiens, UniProt P11712). Put plainly: Inhibition of human CYP2C9 expressed in baculovirus infected insect cells using beetle D-luciferin as substrate preincubated for 30 mins followed by NADPH addition and measured after 30 mins by CYP450-Glo assay.
A short description of series [13]: Cytotoxicity against human A549 cells after 48 hrs by Celltiter-glo assay. The class given is cell-based. (In general: Cellular ATP, detected with luciferase, serves as a proxy for viable cell number.)
Series [14] is described as follows: Selectivity index ratio of GI50 for human A549 cells to EC50 for growth inhibition of Trypanosoma brucei bloodstream forms. It counts as toxicity. The note with it: read-out: Ratio GI50/EC50.

Chain of Cytochrome P450 2C9 (P11712 whole entry): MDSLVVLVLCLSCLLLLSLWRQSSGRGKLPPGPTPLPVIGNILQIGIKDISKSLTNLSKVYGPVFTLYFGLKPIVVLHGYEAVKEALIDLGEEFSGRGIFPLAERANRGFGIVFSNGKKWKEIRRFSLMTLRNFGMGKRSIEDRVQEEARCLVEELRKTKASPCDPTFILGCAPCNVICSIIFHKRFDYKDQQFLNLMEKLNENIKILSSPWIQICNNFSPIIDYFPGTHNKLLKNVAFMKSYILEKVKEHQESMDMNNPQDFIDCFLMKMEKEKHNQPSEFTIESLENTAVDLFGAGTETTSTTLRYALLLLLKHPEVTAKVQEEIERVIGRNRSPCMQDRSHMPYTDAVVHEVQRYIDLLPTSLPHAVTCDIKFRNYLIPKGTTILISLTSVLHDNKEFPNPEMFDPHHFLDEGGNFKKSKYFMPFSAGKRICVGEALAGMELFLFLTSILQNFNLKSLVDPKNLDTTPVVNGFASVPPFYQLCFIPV

Broadly, the AUC is concentration integrated over time. The low end stands for low exposure, the high end for high exposure. As usually defined, the IC50 is the concentration at which inhibition is half-maximal. One may read the Cmax as the maximum level reached in the sampled fluid or tissue. In general, EC50 refers to the concentration needed to bring the measured effect to its halfway point. A higher EC50 goes with a less potent agent. The term GI50 denotes the concentration at which growth is held to half of that of the control. As to `Nc1nc2ccc(C(=O)NCc3ccccc3)cc2s1`, the selectivity ratio (in series [1]; with CYP2D6; with CYP3A4; with CYP2C19; with CYP1A2; with CYP2C9) was greater than 10 throughout. The selectivity ratio (in [10]; in the series with hERG; in [14]) was greater than 10 throughout. For the same compound, the results for the AUC in [2] and in [12] were 4690 ng·h/mL and 1057 ng·h/mL, respectively. The result in series [3] was inactive. Besides, the Ratio in series [4] was 1.9; in the series on Trypanosoma brucei [5] it was 1.6. For the same compound, the IC50 at 6 h in series [6] is greater than 25 µM. Also, the concentration in series [7] peaked (Cmax) at 13 µM. Besides, the values for the IC50 on Pteridine reductase 1 and on Cytochrome P450 2C9 were 61.3 µM and greater than 25 µM, respectively. In the series with Trypanosoma brucei [8], this compound showed an EC50 of 7 µM. Besides, the growth inhibition (GI) with Trypanosoma brucei [9] came to 30%. Besides, the Ratio IC50 in series [11] lay within 2 to 100. Also, in series [13], the concentration for 50% growth inhibition (GI50) at 48 h is greater than 25 µM.
